Measurements taken from ChEMBL document CHEMBL1221395, “Synthesis, anticancer activity and mitochondrial mediated apoptosis inducing ability of 2,5-diaryloxadiazole-pyrrolobenzodiazepine conjugates” (Bioorg Med Chem, 2010).
Active and inactive are the calls of the source. The rule behind the calls is not given here.

Tests used:
[1] = system: A549; test: Cytotoxicity against human A549 cells after 24 hrs by WST-1 assay; assay type: functional; conditions: A549, 24 h
[2] = system: Calf thymus DNA; test: Binding affinity to calf thymus DNA assessed as change in melting temperature after 18 hrs; assay type: nucleic-acid assay; conditions: Bos taurus
Method in brief: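 Thermal melting with duplex CT-DNA (100 µM in phosphate) and ligand (20 µM), added from methanol stock, [PBD]/[DNA] 1:5, in 10 mM sodium phosphate + 1 mM EDTA, pH 7.00; incubated at 37 °C for 18 h. A260 monitored while heating at 1 °C/min over 40–90 °C. Tm taken from d(A260)/dT maxima, corrected for methanol; ΔTm = Tm(DNA+ligand) − Tm(DNA alone); at least three determinations.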

[3] = system: PC-3; test: Cytotoxicity against human PC3 cells after 24 hrs by WST-1 assay; assay type: functional; conditions: PC-3, 24 h
[4] = Cytotoxicity against human Gurav cells after 24 hrs by WST-1 assay; assay type: functional
[5] = system: HOP-62; test: Cytotoxicity against human HOP62 cells after 24 hrs by WST-1 assay; assay type: functional; conditions: HOP-62, 24 h
[6] = Lipophilicity, log P of the compound; assay type: physicochemical; conditions: octanol/water
[7] = system: A-375; test: Induction of apoptosis in human A375 cells assessed as increase in Bax protein level at 4 uM after 24 hrs by Western blotting; assay type: functional, cell-based
Method in brief: (§1)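 A375 cells treated at 4 µM for 24 h. Lysates cleared at 12,000 rpm for 10 min, and protein quantified by Bradford. 30 µg per lane run on 12% SDS-PAGE and transferred to PVDF. Blocked 2 h in TBST with 5% blocking powder. Primary antibody overnight at 4 °C, HRP secondary (1:2000) 1 h at room temperature. β-actin used as loading control; untreated cells as control.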

[8] = system: A-375; test: Induction of apoptosis in human A375 cells assessed as increase in cytochrome C protein level at 4 uM after 24 hrs by Western blotting; assay type: functional, cell-based; method in brief: as §1
[9] = system: A-375; test: Induction of apoptosis in human A375 cells assessed as increase in PARP protein level at 4 uM after 24 hrs by Western blotting; assay type: functional, cell-based; method in brief: as §1
[10] = system: A-375; test: Induction of apoptosis in human A375 cells assessed as increase in Caspase 3 activation at 4 uM after 24 hrs by fluorimetry; assay type: functional, cell-based
Method in brief: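 A375 cells exposed to 4 µM compound. Cell lysate incubated with DEVD-AFC substrate, with or without DEVD-CHO inhibitor, at 37 °C for 1 h in a fluorescent caspase-3 kit. Fluorescence read at excitation 400 nm, emission 505 nm.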

[11] = Cytotoxicity against human DWD cells by SRB assay
[12] = system: A2780; test: Cytotoxicity against human A2780 cells by SRB assay
[13] = system: ZR-75-1; test: Cytotoxicity against human ZR-75-1 cells by SRB assay
[14] = system: KB; test: Cytotoxicity against human KB cells after 24 hrs by SRB assay
[15] = system: MCF7; test: Cytotoxicity against human MCF7 cells by sulforhodamine B assay
[16] = system: SiHa; test: Cytotoxicity against human SiHa cells after 24 hrs by SRB assay
[17] = system: COLO 205; test: Cytotoxicity against human COLO205 cells after 24 hrs by SRB assay; conditions: COLO 205, 24 h
[18] = system: A-375; test: Cell cycle arrest in human A375 cells assessed as accumulation at S phase after 24 hrs by FACS flow cytometry; set-up: concentration or dose not given beside the values
[19] = system: A-375; test: Cell cycle arrest in human A375 cells assessed as accumulation at G1 phase after 24 hrs by FACS flow cytometry; set-up: concentration or dose not given beside the values
[20] = system: A-375; test: Cell cycle arrest in human A375 cells assessed as accumulation at G2/M phase after 24 hrs by FACS flow cytometry; set-up: concentration or dose not given beside the values
[21] = system: A-375; test: Cell cycle arrest in human A375 cells assessed as accumulation at Sub-G1 phase after 24 hrs by FACS flow cytometry; set-up: concentration or dose not given beside the values

| ΔTm [2] | logP [6] | Structure (SMILES) | GI50 [1] | GI50 [3] | GI50 [4] | GI50 [5] | GI50 [11] | GI50 [12] | GI50 [13] | GI50 [14] | GI50 [15] | GI50 [16] | GI50 [17] | other results |
| --- | --- | --- | --- | --- | --- | --- | --- | --- | --- | --- | --- | --- | --- | --- |
| 2 °C | 4.39 | COc1ccc(-c2nnc(-c3ccc(F)cc3)o2)cc1OCCCOc1cc2c(cc1OC)C(=O)N1CCC[C@H]1C=N2 | 0.15 µM | < 0.1 µM | 0.16 µM | 0.16 µM | < 0.1 µM | 0.14 µM | < 0.1 µM | 0.15 µM | < 0.1 µM | 0.17 µM | < 0.1 µM | Activity [7]: Active; Activity [8]: Active; Activity [9]: Active; Activity [10]: Active; Activity [18]: 14.14%; Activity [19]: 74%; Activity [20]: 5.06%; Activity [21]: 6.79% |
| 1.5 °C | 3.92 | COc1ccc(-c2nnc(-c3ccc(OC)c(OCCCOc4cc5c(cc4OC)C(=O)N4CCC[C@H]4C=N5)c3)o2)cc1OC | < 0.1 µM | < 0.1 µM | 0.11 µM | 0.13 µM | < 0.1 µM | 0.11 µM | < 0.1 µM | 0.11 µM | < 0.1 µM | 0.15 µM | < 0.1 µM | – |
| 2.1 °C | 4.13 | COc1ccc(-c2nnc(-c3cc(OC)c(OC)c(OC)c3)o2)cc1OCCCCOc1cc2c(cc1OC)C(=O)N1CCC[C@H]1C=N2 | < 0.1 µM | 0.16 µM | < 0.1 µM | 0.13 µM | 0.12 µM | < 0.1 µM | 0.16 µM | < 0.1 µM | 0.15 µM | 0.13 µM | < 0.1 µM | – |
| 1.8 °C | 5.17 | COc1ccc(-c2nnc(-c3ccc(F)cc3)o2)cc1OCCCCCOc1cc2c(cc1OC)C(=O)N1CCC[C@H]1C=N2 | 0.14 µM | 0.16 µM | < 0.1 µM | 0.12 µM | < 0.1 µM | < 0.1 µM | 0.15 µM | < 0.1 µM | 0.12 µM | 0.12 µM | < 0.1 µM | – |
| 1.7 °C | 5.84 | COc1ccc(-c2nnc(-c3ccc(C(F)(F)F)cc3)o2)cc1OCCCCCOc1cc2c(cc1OC)C(=O)N1CCC[C@H]1C=N2 | < 0.1 µM | 0.13 µM | < 0.1 µM | 0.13 µM | < 0.1 µM | < 0.1 µM | 0.11 µM | 0.11 µM | < 0.1 µM | 0.12 µM | 0.11 µM | – |
| 1.6 °C | 4.53 | COc1ccc(-c2nnc(-c3cc(OC)c(OC)c(OC)c3)o2)cc1OCCCCCOc1cc2c(cc1OC)C(=O)N1CCC[C@H]1C=N2 | 0.14 µM | 0.15 µM | < 0.1 µM | < 0.1 µM | < 0.1 µM | < 0.1 µM | 0.12 µM | < 0.1 µM | < 0.1 µM | < 0.1 µM | 0.12 µM | Activity [7]: Active; Activity [8]: Active; Activity [9]: Active; Activity [10]: Active; Activity [18]: 10.4%; Activity [19]: 73.5%; Activity [20]: 2.34%; Activity [21]: 13.76% |
| 2.1 °C | 5.44 | COc1ccc(-c2nnc(-c3ccc(C(F)(F)F)cc3)o2)cc1OCCCCOc1cc2c(cc1OC)C(=O)N1CCC[C@H]1C=N2 | 0.11 µM | 0.16 µM | 0.14 µM | 0.16 µM | 0.15 µM | 0.14 µM | 0.12 µM | 0.15 µM | 0.14 µM | 0.17 µM | 0.16 µM | – |
